Experimental data as given in ChEMBL document CHEMBL2385031, “Design, synthesis, and initial evaluation of a high affinity positron emission tomography probe for imaging matrix metalloproteinases 2 and 9” (J Med Chem, 2013).

tested on: not listed separately; experiment: Drug uptake in C57BL/6 mouse urinary bladder at 5.3 MBq, iv by PET/CT imaging; assay type: ADME, organism-based; details: in vivo; call rule not given here
Method in brief: (§1)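 Single C57BL/6 mouse, 5.3 MBq 18F-tracer via tail vein, isoflurane 2−3% in oxygen/air, body kept at 37 °C. Small-animal PET/CT, two-bed static acquisition: anterior 8−22 min, posterior 23−38 min post-injection; images averaged 8−38 min.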

Drug uptake | SMILES
Active | O=C(Nc1ccc(S(=O)(=O)N[C@H](Cc2c[nH]c3ccccc23)C(=O)O)cc1)c1ccc([18F])cc1

tested on: Bone; experiment: Drug uptake in C57BL/6 mouse bone at 5.3 MBq, iv by PET/CT imaging; assay type: ADME, organism-based, Bone element; details: in vivo; method in brief: as §1

Drug uptake | SMILES
Not Active | O=C(Nc1ccc(S(=O)(=O)N[C@H](Cc2c[nH]c3ccccc23)C(=O)O)cc1)c1ccc([18F])cc1

tested on: not listed separately; experiment: Drug excretion in C57BL/6 mouse urine at 650 MBq/mL after 15 to 60 mins by UPLC analysis; assay type: ADME, tissue-based; details: in the assay text read “after 60 mins” for “after 15 to 60 mins”, read-out: Drug excretion
Method in brief: (§2)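 C57BL/6 mice given 150 μL of 650 MBq/mL (17.5 mCi/mL) 18F-labelled tracer each; killed by decapitation at 15, 30 and 60 min post-injection. Blood and urine collected, proteins precipitated with twice the volume of ice-cold acetonitrile, centrifuged; supernatants analysed by radio-UPLC for intact tracer versus metabolites.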

dose excreted | SMILES
85% | O=C(Nc1ccc(S(=O)(=O)N[C@H](Cc2c[nH]c3ccccc23)C(=O)O)cc1)c1ccc([18F])cc1

tested on: Blood; experiment: Drug metabolism in C57BL/6 mouse blood assessed as compound remaining at 650 MBq/mL after 15 to 60 mins by UPLC analysis; assay type: ADME, tissue-based; details: not given; method in brief: as §2

Drug metabolism | SMILES
Not Active | O=C(Nc1ccc(S(=O)(=O)N[C@H](Cc2c[nH]c3ccccc23)C(=O)O)cc1)c1ccc([18F])cc1

target: 72 kDa type IV collagenase (Homo sapiens, UniProt P08253); experiment: Inhibition of human full length MMP2 using Mca-Pro-Leu-Gly-Leu-Dpa(Dnp)-Ala-Arg-NH2 as substrate measured up to 120 mins by fluorescence assay; details: not given
Sequence (P08253 whole entry): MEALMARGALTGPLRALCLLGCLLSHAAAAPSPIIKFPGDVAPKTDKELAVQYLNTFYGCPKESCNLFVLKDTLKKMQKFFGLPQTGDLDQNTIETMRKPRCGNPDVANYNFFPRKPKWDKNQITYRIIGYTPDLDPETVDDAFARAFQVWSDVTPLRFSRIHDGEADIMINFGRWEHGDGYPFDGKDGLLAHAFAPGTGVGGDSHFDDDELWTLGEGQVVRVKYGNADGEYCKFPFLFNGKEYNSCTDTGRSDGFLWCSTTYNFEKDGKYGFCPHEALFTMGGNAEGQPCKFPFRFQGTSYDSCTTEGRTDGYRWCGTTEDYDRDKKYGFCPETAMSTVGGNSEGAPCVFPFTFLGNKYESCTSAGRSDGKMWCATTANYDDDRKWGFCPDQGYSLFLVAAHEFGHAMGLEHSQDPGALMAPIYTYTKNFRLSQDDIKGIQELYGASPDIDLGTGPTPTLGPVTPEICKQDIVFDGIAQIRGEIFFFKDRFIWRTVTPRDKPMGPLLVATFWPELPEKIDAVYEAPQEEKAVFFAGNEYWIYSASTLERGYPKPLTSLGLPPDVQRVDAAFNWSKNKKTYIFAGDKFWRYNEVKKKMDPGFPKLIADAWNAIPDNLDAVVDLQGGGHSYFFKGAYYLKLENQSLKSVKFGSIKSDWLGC
Method in brief: (§3)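 Recombinant full-length human enzyme activated with APMA, used at 0.1 nM final in 50 mM Tris/HCl pH 7.5, 10 mM CaCl2, 150 mM NaCl, 0.05% Brij-35. Inhibitor added from DMSO (e.g., 1 nM to 30 μM). Activity read as initial slope of fluorescence rise from cleavage of an internally quenched fluorogenic substrate; IC50 derived.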

SMILES | IC50
O=C(Nc1ccc(S(=O)(=O)N[C@H](Cc2c[nH]c3ccccc23)C(=O)O)cc1)c1ccc(Br)cc1 | 0.9 nM
O=C(Nc1ccc(S(=O)(=O)N[C@H](Cc2c[nH]c3ccccc23)C(=O)O)cc1)c1ccc(OC(F)(F)F)cc1 | 4.8 nM
O=C(Nc1ccc(S(=O)(=O)N[C@H](Cc2c[nH]c3ccccc23)C(=O)O)cc1)c1ccc(F)cc1 | 1.8 nM
O=C(Nc1ccc(S(=O)(=O)N[C@H](Cc2c[nH]c3ccccc23)C(=O)O)cc1)c1ccc(I)cc1 | < 1 nM
CC(C)COc1ccc(C(=O)Nc2ccc(S(=O)(=O)N[C@H](Cc3c[nH]c4ccccc34)C(=O)O)cc2)cc1 | < 1 nM
O=C(Nc1ccc(S(=O)(=O)N[C@H](Cc2c[nH]c3ccccc23)C(=O)O)cc1)c1ccnc(F)c1 | 14 nM
O=C(Nc1ccc(S(=O)(=O)N[C@H](Cc2c[nH]c3ccccc23)C(=O)O)cc1)c1ccc(F)nc1 | 7 nM
O=C(Nc1ccc(S(=O)(=O)N[C@H](Cc2c[nH]c3ccccc23)C(=O)O)cc1)c1cccnc1F | 141 nM
O=C(Nc1ccc(S(=O)(=O)N[C@H](Cc2c[nH]c3ccccc23)C(=O)O)cc1)c1cc(F)ccn1 | 5.2 nM

The remaining lines, values ahead:

IC50 | SMILES
4.8 nM | COc1ccc(-c2ccc(S(=O)(=O)N[C@H](Cc3c[nH]c4ccccc34)C(=O)O)cc2)cc1
< 1 nM | COc1ccc(C(=O)Nc2ccc(S(=O)(=O)N[C@H](Cc3c[nH]c4ccccc34)C(=O)O)cc2)cc1
< 1 nM | CC(C)Oc1ccc(C(=O)Nc2ccc(S(=O)(=O)N[C@H](Cc3c[nH]c4ccccc34)C(=O)O)cc2)cc1
5.8 nM | O=C(O)[C@@H](Cc1c[nH]c2ccccc12)NS(=O)(=O)c1ccc(-c2ccc(Cl)cc2)cc1
3.6 nM | COc1ccc(Oc2ccc(S(=O)(=O)N[C@H](Cc3c[nH]c4ccccc34)C(=O)O)cc2)cc1

target: Matrix metalloproteinase-9 (Homo sapiens, UniProt P14780); experiment: Inhibition of human full length MMP9 using Mca-Pro-Leu-Gly-Leu-Dpa(Dnp)-Ala-Arg-NH2 as substrate measured up to 120 mins by fluorescence assay; details: not given; method in brief: as §3
Sequence (P14780 whole entry): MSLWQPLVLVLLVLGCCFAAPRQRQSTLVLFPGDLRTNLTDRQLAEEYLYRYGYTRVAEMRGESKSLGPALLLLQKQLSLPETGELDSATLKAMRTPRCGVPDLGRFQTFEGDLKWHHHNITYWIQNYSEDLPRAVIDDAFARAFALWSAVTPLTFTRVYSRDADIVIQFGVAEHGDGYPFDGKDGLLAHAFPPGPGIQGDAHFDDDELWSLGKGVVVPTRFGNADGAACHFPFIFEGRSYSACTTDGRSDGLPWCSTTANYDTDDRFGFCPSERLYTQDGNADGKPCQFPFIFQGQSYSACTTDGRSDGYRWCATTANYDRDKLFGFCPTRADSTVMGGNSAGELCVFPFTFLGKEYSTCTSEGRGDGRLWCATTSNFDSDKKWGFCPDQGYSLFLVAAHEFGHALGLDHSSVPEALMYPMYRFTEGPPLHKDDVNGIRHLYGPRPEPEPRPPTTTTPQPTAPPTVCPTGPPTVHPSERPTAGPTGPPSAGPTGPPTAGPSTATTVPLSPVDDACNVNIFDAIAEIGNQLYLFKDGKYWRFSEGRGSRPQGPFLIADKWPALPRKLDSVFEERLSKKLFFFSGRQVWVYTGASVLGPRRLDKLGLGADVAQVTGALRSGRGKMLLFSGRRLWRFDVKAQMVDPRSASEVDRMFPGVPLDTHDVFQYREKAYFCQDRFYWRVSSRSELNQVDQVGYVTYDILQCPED

SMILES | IC50
O=C(Nc1ccc(S(=O)(=O)N[C@H](Cc2c[nH]c3ccccc23)C(=O)O)cc1)c1ccc(Br)cc1 | 1 nM
O=C(Nc1ccc(S(=O)(=O)N[C@H](Cc2c[nH]c3ccccc23)C(=O)O)cc1)c1ccc(OC(F)(F)F)cc1 | 21 nM
O=C(Nc1ccc(S(=O)(=O)N[C@H](Cc2c[nH]c3ccccc23)C(=O)O)cc1)c1ccc(F)cc1 | 7 nM
O=C(Nc1ccc(S(=O)(=O)N[C@H](Cc2c[nH]c3ccccc23)C(=O)O)cc1)c1ccc(I)cc1 | 1.1 nM
CC(C)COc1ccc(C(=O)Nc2ccc(S(=O)(=O)N[C@H](Cc3c[nH]c4ccccc34)C(=O)O)cc2)cc1 | 460 nM
O=C(Nc1ccc(S(=O)(=O)N[C@H](Cc2c[nH]c3ccccc23)C(=O)O)cc1)c1ccnc(F)c1 | 78 nM
O=C(Nc1ccc(S(=O)(=O)N[C@H](Cc2c[nH]c3ccccc23)C(=O)O)cc1)c1ccc(F)nc1 | 17 nM
O=C(Nc1ccc(S(=O)(=O)N[C@H](Cc2c[nH]c3ccccc23)C(=O)O)cc1)c1cccnc1F | > 1000 nM
O=C(Nc1ccc(S(=O)(=O)N[C@H](Cc2c[nH]c3ccccc23)C(=O)O)cc1)c1cc(F)ccn1 | 38 nM

The remaining lines, values ahead:

IC50 | SMILES
28 nM | COc1ccc(-c2ccc(S(=O)(=O)N[C@H](Cc3c[nH]c4ccccc34)C(=O)O)cc2)cc1
11 nM | COc1ccc(C(=O)Nc2ccc(S(=O)(=O)N[C@H](Cc3c[nH]c4ccccc34)C(=O)O)cc2)cc1
97 nM | CC(C)Oc1ccc(C(=O)Nc2ccc(S(=O)(=O)N[C@H](Cc3c[nH]c4ccccc34)C(=O)O)cc2)cc1
230 nM | O=C(O)[C@@H](Cc1c[nH]c2ccccc12)NS(=O)(=O)c1ccc(-c2ccc(Cl)cc2)cc1
100 nM | COc1ccc(Oc2ccc(S(=O)(=O)N[C@H](Cc3c[nH]c4ccccc34)C(=O)O)cc2)cc1

target: T1, Interstitial collagenase (Homo sapiens, UniProt P03956); experiment: Inhibition of MMP1 (unknown origin); details: not given
T1 sequence (P03956 whole entry): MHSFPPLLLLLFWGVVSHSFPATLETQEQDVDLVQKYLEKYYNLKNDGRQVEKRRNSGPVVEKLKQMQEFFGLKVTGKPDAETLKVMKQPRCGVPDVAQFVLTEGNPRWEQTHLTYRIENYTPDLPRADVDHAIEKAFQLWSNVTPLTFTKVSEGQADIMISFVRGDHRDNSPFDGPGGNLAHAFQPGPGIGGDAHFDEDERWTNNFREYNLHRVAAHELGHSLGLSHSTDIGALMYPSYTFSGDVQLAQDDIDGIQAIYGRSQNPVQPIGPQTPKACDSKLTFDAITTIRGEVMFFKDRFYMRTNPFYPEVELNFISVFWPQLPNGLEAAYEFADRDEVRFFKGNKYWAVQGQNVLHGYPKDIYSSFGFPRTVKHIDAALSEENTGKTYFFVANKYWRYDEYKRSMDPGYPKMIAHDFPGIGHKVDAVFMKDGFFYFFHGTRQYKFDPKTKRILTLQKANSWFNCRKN

IC50 | SMILES
> 1000 nM | O=C(Nc1ccc(S(=O)(=O)N[C@H](Cc2c[nH]c3ccccc23)C(=O)O)cc1)c1ccc(Br)cc1
> 1000 nM | O=C(Nc1ccc(S(=O)(=O)N[C@H](Cc2c[nH]c3ccccc23)C(=O)O)cc1)c1ccc(F)cc1
> 1000 nM | O=C(Nc1ccc(S(=O)(=O)N[C@H](Cc2c[nH]c3ccccc23)C(=O)O)cc1)c1ccc(F)nc1

tested on: Plasma; experiment: Metabolic stability in rat plasma at 60 Mbq up to 2 hrs by UPLC analysis; assay type: ADME, cell-free; details: not given
Method in brief: (§4)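 About 60 MBq formulated 18F-tracer (5% ethanol in PBS) added to ~0.5 mL plasma, split into six aliquots. Zero-time sample quenched immediately with methanol; others incubated at 37 °C with shaking and quenched with ice-cold methanol at 5, 30, 60, 90, 120 min. Proteins removed by centrifugation at 10000g, 10 min; supernatants analysed by UPLC.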

Stability | SMILES
Stable | O=C(Nc1ccc(S(=O)(=O)N[C@H](Cc2c[nH]c3ccccc23)C(=O)O)cc1)c1ccc([18F])cc1

tested on: Plasma; experiment: Metabolic stability in human plasma at 60 Mbq up to 2 hrs by UPLC analysis; assay type: ADME, cell-free; details: not given; method in brief: as §4

Stability | SMILES
Stable | O=C(Nc1ccc(S(=O)(=O)N[C@H](Cc2c[nH]c3ccccc23)C(=O)O)cc1)c1ccc([18F])cc1
